Screening data: PubChem, Sanford-Burnham Center for Chemical Genomics
In the library only some 1.2% were active in any assay of this set; here they are far more common.
PfGluPho inh: PfG6PD (Plasmodium falciparum) enzyme inhibition | PfGluPho enzyme, NADPH resazurin-diaphorase fluorescence | inhibition, % at 20 µM | 350,000 tested, 0.78% active;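 active means inhibition reaching at least a set limit at 20 µM in the primary screen, cut at about 59% in these data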;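 further: 0% = DMSO wells with substrate and 100% = DMSO wells lacking glucose-6-phosphate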
HKDC1 inh: inhibitors of human hexokinase HKDC1 | inhibition, % at 20 µM | recombinant HKDC1, G6PDH/diaphorase resazurin coupled fluorescence | 340,000 tested, 0.16% active;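 active means inhibition above about 35% when tested at 20 µM, limit read from the data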;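 further: plate controls were DMSO wells with enzyme for no effect and DMSO wells lacking enzyme for full effect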
Target sequence (Q2TB90 whole entry, looked up): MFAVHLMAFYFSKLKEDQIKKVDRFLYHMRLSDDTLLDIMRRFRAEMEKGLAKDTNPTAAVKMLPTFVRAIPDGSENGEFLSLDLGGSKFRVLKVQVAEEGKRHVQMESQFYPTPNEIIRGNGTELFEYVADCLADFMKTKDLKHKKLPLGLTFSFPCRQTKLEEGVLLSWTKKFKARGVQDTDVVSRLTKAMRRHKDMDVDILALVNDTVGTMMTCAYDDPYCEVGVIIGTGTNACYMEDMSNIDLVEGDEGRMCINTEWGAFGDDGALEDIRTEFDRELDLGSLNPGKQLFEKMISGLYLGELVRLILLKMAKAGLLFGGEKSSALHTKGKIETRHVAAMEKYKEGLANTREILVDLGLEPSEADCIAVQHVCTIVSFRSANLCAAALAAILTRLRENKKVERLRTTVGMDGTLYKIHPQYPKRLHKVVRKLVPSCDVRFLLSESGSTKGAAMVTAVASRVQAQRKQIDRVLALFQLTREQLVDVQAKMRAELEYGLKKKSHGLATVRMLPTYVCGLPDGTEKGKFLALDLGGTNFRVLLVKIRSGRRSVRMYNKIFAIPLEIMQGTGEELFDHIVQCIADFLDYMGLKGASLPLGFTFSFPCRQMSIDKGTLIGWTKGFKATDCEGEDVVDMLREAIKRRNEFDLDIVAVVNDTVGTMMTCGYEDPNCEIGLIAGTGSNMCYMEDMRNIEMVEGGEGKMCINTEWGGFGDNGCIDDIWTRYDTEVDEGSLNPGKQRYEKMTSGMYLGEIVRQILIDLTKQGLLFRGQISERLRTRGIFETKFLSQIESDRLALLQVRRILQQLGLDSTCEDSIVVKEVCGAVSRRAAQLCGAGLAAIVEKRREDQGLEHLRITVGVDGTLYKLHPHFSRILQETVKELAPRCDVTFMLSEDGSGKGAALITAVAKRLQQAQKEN
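Test system: Recombinant HKDC1 (HK5) hexokinase enzyme, produced in-house | Input: HKDC1 at 5 µg/mL | Buffer or medium: Tris pH 8.0 buffer with MgCl2, Tween-20, BSA, BME | Schedule: 90 min reaction incubation at room temperature, dark | Technique: Resazurin-to-resorufin fluorescence via G6PDH and diaphorase coupling, 525/613 nm | Controls: DMSO wells with and without enzyme mix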
G6PDH counter: inhibits Leuconostoc G6PDH, flagging false hits in G6PDH-based assays; Purified L. mesenteroides G6PDH, diaphorase/resazurin coupled fluorescence, 45 min; inhibition, % at 5 µM; 200,000 tested, 0.12% active; AID 1020; in the data active means inhibition above about 50%
Diaph inh CS: counter-screen for diaphorase-based assays: diaphorase inhibitors and chemical oxidizers; diaphorase resazurin-to-resorufin fluorescence, NADH, 16 min; bacterial (C. kluyveri) enzyme, not human; 190,000 tested, 0.69% active; inhibition, % at 20 µM;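 active means primary screen inhibition at 20 µM above a set limit, cut at about 50% in these data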;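 further: plate controls were DMSO with full reaction for no effect and wells lacking NADH for full effect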
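Assay system: diaphorase enzyme from Clostridium kluyveri. Quantity: enzyme working solution with 0.14 U/mL diaphorase. Schedule: reaction incubation of 16 min at room temperature. Technique: resorufin fluorescence, excitation 544 nm, emission 590 nm. Controls: No-NADH positive control and DMSO neutral control.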
PfGluPho conf: PfG6PD inhibition, single-dose confirmed; shares compounds with PfGluPho inh; recombinant PfGluPho, NADPH-diaphorase-resazurin fluorescence; inhibition, % at 20 µM; 2,400 tested, 34% active; AID 504753;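 active means inhibition of at least 50% at 20 µM in any single replicate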;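 further: 0% = DMSO with substrate and 100% = DMSO lacking glucose-6-phosphate substrate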
Diaph ctr 10uM: counter-screen for P. falciparum G6PD inhibitors: diaphorase inhibitors, oxidizers | diaphorase-coupled resazurin reduction, fluorescence, NADPH 10 uM | 820 tested, 39% active | AID 504862 | inhibition, % at 20 µM | shares compounds with PfGluPho inh;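 active means average inhibition reaching 50% or more with the compound at 20 µM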;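 further: resorufin red fluorescence formed as diaphorase reduces resazurin using NADPH; 0% = DMSO with enzyme and 100% = DMSO without enzyme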
Diaphorase 30uM: counter-screen for P. falciparum G6PD inhibitors: diaphorase inhibitors, oxidizers; shares compounds with PfGluPho inh; Diaphorase/resazurin coupled assay, resorufin fluorescence, 30 uM NADPH; inhibition, % at 20 µM; 820 tested, 29% active; AID 504863;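 active means inhibition averaging 50% or more, tested at 20 µM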;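 further: 0% = DMSO with enzyme and 100% = DMSO wells lacking diaphorase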
* marks the source's active call; other numbers are inactive results; nt = no result given.

SMILES	PfGluPho inh	HKDC1 inh	G6PDH counter	Diaph inh CS	PfGluPho conf	others
COc1ccccc1NS(=O)(=O)c1cc(NC(=O)c2cccs2)ccc1N1CCCC1	79*	-20	8	17	48
Cc1cccc(N=C2CCCC2C(=O)Nc2cccc(C)c2C)c1C (centres undefined)	0	-2	nt	nt	nt
CS(=O)(=O)c1ccc(N)c(SSc2cc(S(C)(=O)=O)ccc2N)c1	97*	9	nt	nt	99*	Diaph ctr 10uM=-29;Diaphorase 30uM=-20
O=C(Nc1ccc(N2CCOCC2)c(Cl)c1)c1ccc(Cl)cc1	100*	-2	3	12	61*	Diaph ctr 10uM=51*;Diaphorase 30uM=45
C/C(Cn1nnc([N+](=O)[O-])n1)=N\NC(=O)c1ccc(O)cc1O	49	8	8	18	67*	Diaph ctr 10uM=23;Diaphorase 30uM=31
COc1ccc2[nH]c3c(C)c4ccncc4c(C)c3c2c1	60*	3	nt	nt	-23
O=C1S/C(=C\c2ccc(O)c([N+](=O)[O-])c2)C(=O)N1c1ccccc1Cl	1	6	10	-6	nt
Cc1onc(-c2ccccc2)c1-c1nnc(CN2CCN(S(=O)(=O)c3ccccc3)CC2)o1	1	1	nt	nt	nt
CS(=O)(=O)N(CC(=O)N1CCCC1)c1cccc(C(F)(F)F)c1	-2	nt	nt	nt	nt
CC(C)(C)S(=O)(=O)N1C[C@H]2CC/C=C\C/C=C\2[C@@H]1CCO	4	nt	nt	nt	nt
Cc1ccccc1OCC(=O)N/N=C/c1cccc(Oc2ccc([N+](=O)[O-])cc2[N+](=O)[O-])c1	127*	11	-41	38	93*	Diaph ctr 10uM=87*;Diaphorase 30uM=71*
COc1ccc(C(=O)NCc2cc(C)nc3ccccc23)cc1OC	7	-1	5	-10	nt
CC(C)c1cc2c(c(O)c1O)[C@@]13CCCC(C)(C)C1CC2OC3=O (some centres undefined)	67*	9	nt	nt	51*	Diaph ctr 10uM=-16;Diaphorase 30uM=-24
CCN(CC)C(=O)C1=C(C)N(CCC2=CCCCC2)C(=O)C(CC(=O)NCc2cccs2)C1 (centres undefined)	7	nt	nt	nt	nt
Nc1cc2nc3ccccc3oc-2cc1=O	74*	26	nt	nt	19
CCOC(=O)c1ccc(N=c2ssnc2Cl)cc1	88*	-8	1	19	30
CC(=O)n1cc(CO)c2ccccc21	15	-7	nt	nt	nt
Cc1ccccc1-c1cccc([C@@H]2C[C@H]3[C@H](CON3C)CN2Cc2cc(Cl)cc(Cl)c2)c1	-1	0	nt	nt	nt
CCOC(=O)CSc1nc2c(sc(=S)n2Cc2ccco2)c(=O)n1-c1ccccc1	15	-4	8	24	nt
O=C(Nc1ccccc1C(=O)N/N=C/c1ccc(F)cc1)c1ccccc1Br	104*	1	0	14	84*	Diaph ctr 10uM=69*;Diaphorase 30uM=59*
CC(C)N(C(=O)COC(=O)c1cccc(S(=O)(=O)N2CC3(C)CC2CC(C)(C)C3)c1)C(C)C (centres undefined)	12	2	nt	nt	nt
S=c1[nH]cnc2scc(-c3ccc(Cl)cc3)c12	26	4	nt	nt	nt
CC(=O)Nc1ccc(S(=O)(=O)NCCC(=O)NCc2ccco2)cc1	-2	nt	nt	nt	nt
Nc1cc(S(=O)(=O)N2CCOCC2)ccc1N1CCCCC1	69*	-12	nt	nt	36
Cc1nn(CC(=O)N(C)Cc2ccccc2)c(=O)c2cccn12	0	1	nt	nt	nt
SMILES	PfGluPho inh	HKDC1 inh	G6PDH counter	Diaph inh CS	PfGluPho conf	others
Cc1ccc(Nc2cc(C)nc(-c3ccccc3)n2)cc1	65*	0	nt	nt	-4
Cc1ccc(S(=O)(=O)Nc2ccc3c4c(cccc24)CC3)c(C)c1	74*	0	nt	nt	26
O=c1[nH]c2cc3c(cc2cc1CN(Cc1ccccc1)Cc1nnnn1Cc1ccco1)OCCO3	76*	21	7	40	-6
COC(=O)c1cc(CNC(=O)c2ccccc2OCc2c(C)noc2C)ccc1OC	-7	4	nt	nt	nt
COc1ccc(-c2cn3c4c(sc3n2)CCCC4)cc1	93*	4	6	15	45
CCOC(=O)c1c(C)[nH]c(C)c1C(=O)COC(=O)/C=C/c1ccco1	82*	9	nt	nt	67*	Diaph ctr 10uM=74*;Diaphorase 30uM=57*
N#CCCN(NC1=NS(=O)(=O)c2ccccc21)C(=O)c1ccccc1Br	11	-3	nt	nt	nt
O=C(C1CCCCC1)N1C[C@H](O)[C@@H](n2cc(-c3ccc(F)cc3)nn2)C[C@@H]1c1ccccc1	12	nt	nt	nt	nt
O=C(CSc1ccc(Cl)cc1)N/N=C/c1ccc([N+](=O)[O-])o1	110*	10	nt	nt	82*	Diaph ctr 10uM=81*;Diaphorase 30uM=66*
CCCCN(CC)CCCNC(=O)c1ccc(CS(=O)(=O)c2ccccc2C)o1	1	-1	nt	nt	nt
Cc1nc2scc(-c3ccccc3)c2c(=O)n1N=C1C=CC(=O)C=C1	113*	31	15	nt	111*	Diaph ctr 10uM=95*;Diaphorase 30uM=89*
CC1(O)CC2CC1C(C(=O)O)C2C(=O)O (centres undefined)	6	-2	nt	nt	nt
COc1ccccc1NS(=O)(=O)c1ccc(C)c(NS(=O)(=O)c2cc(C(=O)O)cc(C)c2C)c1	-10	0	nt	nt	nt
Cc1csc(=O)n1CC(=O)Nc1ccc(C(C)C)cc1	-12	3	nt	nt	nt
Cc1ccc(C)c(N=Nc2ccc(O)c3ncccc23)c1	-17	-33	12	23	nt
Cc1ccc(/C=C2/Sc3ccc(C(=O)NCCN4CCOCC4)cc3NC2=O)cc1	-7	-2	nt	nt	nt
O=[N+]([O-])c1ccc(COc2ccc(Br)cc2CN2CCOCC2)cc1	65*	-5	-1	26	24
CC1(C)CN(c2ccccc2)N(C(=O)c2ccc(C#N)cc2)C1=O	95*	14	4	0	68*	Diaph ctr 10uM=1;Diaphorase 30uM=1
COC(=O)CCC(=O)OC1(C)C(=O)C=C2C=C(C3CC3)N(c3ccccc3)C=C2C1=O (centres undefined)	66*	16	nt	nt	37
Cc1sc(NC(=O)CSc2nc(O)cc(=O)[nH]2)nc1-c1ccccc1	-26	0	7	38	nt
CCOC(=O)c1sc(=S)n(C)c1NC(=O)c1ccc(F)cc1	72*	-12	19	0	41
O=C(Nc1ccc(N2CCN(C(=O)c3ccccc3)CC2)c(Cl)c1)c1ccc(Br)o1	34	7	-4	25	nt
O=[N+]([O-])c1c(NCCCO)cc(Sc2nc3ccccc3s2)c2nonc12	77*	11	51*	71*	54*	Diaph ctr 10uM=-2;Diaphorase 30uM=-2
COc1ccc(NC(=O)c2oc3ccccc3c2CSC)cn1	73*	3	nt	nt	29
Cc1cc(-n2c(C)cc(C(=O)CSc3ccccn3)c2C)no1	67*	-3	nt	nt	23
Cc1ccc(CNC(=O)Cn2cnc3c(NC(=O)OCc4ccccc4)ncnc32)o1	-2	-3	nt	nt	nt
N#Cc1cc(Cl)c(N2CCOCC2)cc1C#N	4	-4	4	-3	nt
CC1=CC(=NOC(=O)/C=C/c2ccccc2)C=C(C)C1=O	75*	10	15	14	61*	Diaph ctr 10uM=28;Diaphorase 30uM=27
